Experimental data collected from several papers.
Lines come from different studies, so protocols differ.
AKT2: RAC-beta serine/threonine-protein kinase (AKT2, Homo sapiens, UniProt P31751)
PDK1: [Pyruvate dehydrogenase (acetyl-transferring)] kinase isozyme 1, mitochondrial (PDK1, Homo sapiens, UniProt Q15118)

With `C=CC(=O)N1CCC(COCC(=O)N2CCN(c3nc(-c4cnc(N)nc4C(F)F)nc(N4CCOC[C@@H]4C)n3)CC2)CC1` the remaining binding was 100% (AKT2; binding; competition with immobilised ligand; 1 µM).
`CC(=O)Nc1ccc(Oc2ccc(C(=O)C(Cl)Cl)cc2[N+](=O)[O-])cc1` has an inhibition of 22.7% (PDK1; enzyme activity; inhibitor; ATP luminescence; 10 µM).
`COc1cc(-c2cncc3c2CN(C)Cc2cc(N4CCNCC4)ccc2-3)cc(OC)c1OC` has a remaining activity of 132% (AKT2; enzyme activity; inhibitor; 1 µM).
The remaining binding of `Cc1cc([C@@H](C)Nc2ccccc2C(=O)O)c2nc(N3CCC(F)(F)CC3)c(C#N)c(=O)n2c1` is reported as 100% (Casein kinase I isoform gamma-2 (CSNK1G2, Homo sapiens, UniProt P78368); binding; competition with immobilised ligand; 1 µM).
For `O=C(c1ccc(Oc2ccc3c(c2)OCO3)c([N+](=O)[O-])c1)C(Cl)Cl`, the inhibition was 20.3% (PDK1; enzyme activity; inhibitor; ATP luminescence; 10 µM).
For `Cc1ncsc1-c1ccc(CNC(=O)[C@@H]2C[C@@H](O)CN2C(=O)[C@@H](NC(=O)CCCCCCCCNC(=O)CN2CCN(C(=O)c3ccc(Nc4nc(C5CC5)cn5c(-c6cn[nH]c6)cnc45)c(F)c3)CC2)C(C)(C)C)cc1`, the inhibition was over 65% (Mitogen-activated protein kinase kinase kinase 19 (MAP3K19, Homo sapiens, UniProt Q56UN5); cell-free assay; competition with immobilised ligand; 1 µM).
For `CNc1ncc2c(/C=C/C(=O)N3CCC(OC)CC3)nn(Cc3cccc(C(F)(F)F)c3)c2n1`, the remaining activity was 95% (Vascular endothelial growth factor receptor 1 (FLT1, Homo sapiens, UniProt P17948); enzyme activity; inhibitor; radiometric; 1 µM).
`O=C(c1ccccc1)c1ccc(Oc2ccc(C(=O)C(Cl)Cl)cc2[N+](=O)[O-])cc1` gave an inhibition of 36.9% (PDK1; enzyme activity; inhibitor; ATP luminescence; 10 µM).
`Cc1cc(NC(=O)c2cccc(NC(=O)/C=C/CN(C)C)c2)ccc1Nc1nccc(-c2cccnc2)n1` has a remaining binding of 4.1% (Mast/stem cell growth factor receptor Kit (KIT, Homo sapiens, UniProt P10721); binding; competition with immobilised ligand; 1 µM).
